From ChEMBL document CHEMBL1926651, “Design, synthesis, antiviral and cytostatic evaluation of novel isoxazolidine nucleotide analogues with a 1,2,3-triazole linker” (Eur J Med Chem, 2012)
Active and inactive are the calls of the source. No cut-off for these calls is given here.

Key:
[1] = tested on: Human alphaherpesvirus 1; experiment: Antiviral activity against Herpes simplex virus 1 KOS infected in human HEL cells assessed as inhibition of viral plaque formation at 250 uM; assay type: functional, organism-based
Outline: (§1)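 Confluent host cell monolayers were inoculated with 100 CCID50 of virus in the presence of test compound at serial dilutions (250, 50, 10, … μM). Viral cytopathicity was scored once it reached completion in untreated virus-infected controls.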

[2] = tested on: Coxsackievirus B4; experiment: Antiviral activity against Coxsackievirus B4 infected in african green monkey Vero cells assessed as inhibition of viral plaque formation at 250 uM; assay type: functional, organism-based; outline: as §1
[3] = tested on: Vaccinia virus; experiment: Antiviral activity against Vaccinia virus infected in human HEL cells assessed as inhibition of viral plaque formation at 250 uM; assay type: functional, organism-based; conditions: Orthopoxvirus vaccinia; outline: as §1
[4] = tested on: HEL; experiment: Cytotoxicity against human HEL cells 3 days by coulter counting; assay type: functional; conditions: 72 h
Outline: (§2)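 Cells were suspended at 300,000–500,000 cells/mL and added 1:1 to compound dilutions. Incubation was at 37 °C, 2 days for L1210 and 3 days for CEM, HeLa and HEL. Cells were counted with a Coulter counter. CC50 is the concentration inhibiting cell proliferation by 50%.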

[5] = tested on: Punta Toro virus; experiment: Antiviral activity against Punta Toro virus infected in african green monkey Vero cells assessed as inhibition of viral plaque formation at 250 uM; assay type: functional, organism-based
[6] = tested on: CCRF-CEM; experiment: Cytotoxicity against human CEM cells 3 days by coulter counting; assay type: functional; conditions: 72 h; outline: as §2
[7] = tested on: HeLa; experiment: Cytotoxicity against human HeLa cells assessed as change in cell morphology up to 100 uM; assay type: cell-based
Outline: (§3)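 Uninfected host-cell cultures were examined under the microscope. MCC was taken as the lowest compound concentration producing a detectable alteration of normal cell morphology, assessed at concentrations up to 100 μM.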

[8] = tested on: Human immunodeficiency virus 2; experiment: Antiviral activity against Human immunodeficiency virus 2 infected in human CEM cells assessed as inhibition of virus-induced giant cell formation after 4 days by microscopic analysis; assay type: functional, organism-based; conditions: CCRF-CEM
Outline: (§4)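 CEM cells at about 3 × 10⁵ cells/cm³ were infected with 100 CCID50/mL of HIV-1(IIIB) or HIV-2(ROD), then seeded into wells holding test compound dilutions. After 4 days at 37 °C, virus-induced giant cell formation was scored microscopically.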

[9] = tested on: L1210; experiment: Cytotoxicity against mouse L1210 cells 2 days by coulter counting; assay type: functional; conditions: L1210, 48 h; outline: as §2
[10] = tested on: Felid alphaherpesvirus 1; experiment: Antiviral activity against Felid herpesvirus 1 infected in CrFK cells assessed as inhibition of viral plaque formation at 250 uM; assay type: functional, organism-based; outline: as §1
[11] = Cytotoxicity against CRFK cells assessed as change in cell morphology up to 100 uM; assay type: cell-based, Felis catus; conditions: cat; outline: as §3
[12] = tested on: Human betaherpesvirus 5; experiment: Antiviral activity against Human cytomegalovirus AD169 infected in human HEL cells assessed as inhibition of viral plaque formation at 250 uM; assay type: functional, organism-based
[13] = tested on: Human alphaherpesvirus 1; experiment: Antiviral activity against thymidine kinase-deficient acv-resistant Herpes simplex virus 1 KOS infected in human HEL cells assessed as inhibition of viral plaque formation at 250 uM; assay type: functional, organism-based
[14] = tested on: Vesicular stomatitis virus; experiment: Antiviral activity against Vesicular stomatitis virus infected in human HEL cells assessed as inhibition of viral plaque formation at 250 uM; assay type: functional, organism-based; outline: as §1
[15] = tested on: Mammalian orthoreovirus 1; experiment: Antiviral activity against Reovirus-1 infected in african green monkey Vero cells assessed as inhibition of viral plaque formation at 250 uM; assay type: functional, organism-based; outline: as §1
[16] = tested on: HeLa; experiment: Cytotoxicity against human HeLa cells 3 days by coulter counting; assay type: functional; conditions: 72 h; outline: as §2
[17] = tested on: Vero; experiment: Cytotoxicity against african green monkey Vero cells assessed as change in cell morphology up to 100 uM; assay type: cell-based; conditions: chlorocebus sabaeus; outline: as §3
[18] = tested on: MDCK; experiment: Cytotoxicity against MDCK cells assessed as change in cell morphology up to 100 uM; assay type: cell-based, Canis lupus familiaris; conditions: dog; outline: as §3
[19] = tested on: Human immunodeficiency virus 1; experiment: Antiviral activity against Human immunodeficiency virus 1 infected in human CEM cells assessed as inhibition of virus-induced giant cell formation after 4 days by microscopic analysis; assay type: functional, organism-based; conditions: CCRF-CEM; outline: as §4
[20] = tested on: Human respirovirus 3; experiment: Antiviral activity against Parainfluenza-3 virus infected in african green monkey Vero cells assessed as inhibition of viral plaque formation at 250 uM; assay type: functional, organism-based; outline: as §1
[21] = tested on: Sindbis virus; experiment: Antiviral activity against Sindbis virus infected in african green monkey Vero cells assessed as inhibition of viral plaque formation at 250 uM; assay type: functional, organism-based; outline: as §1
[22] = tested on: Human alphaherpesvirus 3; experiment: Antiviral activity against thymidine kinase-positive Varicella Zoster virus Oka infected in human HEL cells assessed as inhibition of viral plaque formation at 250 uM; assay type: functional, cell-based; conditions: strain Oka vaccine
[23] = tested on: Human betaherpesvirus 5; experiment: Antiviral activity against Human cytomegalovirus Davis infected in human HEL cells assessed as inhibition of viral plaque formation at 250 uM; assay type: functional, organism-based
[24] = tested on: Human alphaherpesvirus 2; experiment: Antiviral activity against Herpes simplex virus 2 G infected in human HEL cells assessed as inhibition of viral plaque formation at 250 uM; assay type: functional, organism-based; conditions: strain G
[25] = tested on: Human alphaherpesvirus 3; experiment: Antiviral activity against thymidine kinase-deficient Varicella Zoster virus 07/1 infected in human HEL cells assessed as inhibition of viral plaque formation at 250 uM; assay type: functional, organism-based
[26] = tested on: Coxsackievirus B4; experiment: Antiviral activity against Coxsackievirus B4 infected in human HeLa cells assessed as inhibition of viral plaque formation at 250 uM; assay type: functional, organism-based; outline: as §1
[27] = tested on: Respiratory syncytial virus; experiment: Antiviral activity against Respiratory syncytial virus infected in human HeLa cells assessed as inhibition of viral plaque formation at 250 uM; assay type: functional, organism-based; outline: as §1
[28] = tested on: HEL; experiment: Cytotoxicity against human HEL cells assessed as change in cell morphology up to 100 uM; assay type: cell-based; outline: as §3
[29] = tested on: Vesicular stomatitis virus; experiment: Antiviral activity against Vesicular stomatitis virus infected in human Hela cells assessed as inhibition of viral plaque formation at 250 uM; assay type: functional, organism-based
[30] = tested on: Feline coronavirus; experiment: Antiviral activity against Feline coronavirus infected in CrFK cells assessed as inhibition of viral plaque formation at 250 uM; assay type: functional, organism-based; outline: as §1

CCOP(=O)(OCC)[C@@H]1C[C@@H](n2cc(-c3ccccc3)nn2)ON1C (racemic)
Activity [1]: inactive | Activity [2]: inactive | Activity [3]: inactive | CC50 [4]: 40 µM | Activity [5]: inactive | CC50 [6]: > 250 µM | Activity [7]: Non-toxic | Activity [8]: inactive | CC50 [9]: > 250 µM | Activity [10]: inactive | Activity [11]: Non-toxic | Activity [12]: inactive | Activity [13]: inactive | Activity [14]: inactive | Activity [15]: inactive | CC50 [16]: > 250 µM | Activity [17]: Non-toxic | Activity [18]: Non-toxic | Activity [19]: inactive | Activity [20]: inactive | Activity [21]: inactive | Activity [22]: inactive | Activity [23]: inactive | Activity [24]: inactive | Activity [25]: inactive | Activity [26]: inactive | Activity [27]: inactive | Activity [28]: Non-toxic | Activity [29]: inactive | Activity [30]: inactive

CCOP(=O)(OCC)[C@@H]1C[C@@H](n2cc(Cn3cc(C)c(=O)[nH]c3=O)nn2)ON1C (relative stereo)
Activity [1]: inactive | Activity [2]: inactive | Activity [3]: inactive | CC50 [4]: > 100 µM | Activity [5]: inactive | CC50 [6]: > 250 µM | Activity [8]: inactive | CC50 [9]: ≥ 250 µM | Activity [10]: inactive | Activity [12]: inactive | Activity [13]: inactive | Activity [14]: inactive | Activity [15]: inactive | CC50 [16]: > 250 µM | Activity [19]: inactive | Activity [20]: inactive | Activity [21]: inactive | Activity [22]: inactive | Activity [23]: inactive | Activity [24]: inactive | Activity [25]: inactive | Activity [26]: inactive | Activity [27]: inactive | Activity [29]: inactive | Activity [30]: inactive

CCOP(=O)(OCC)[C@@H]1C[C@@H](n2cc(Cn3ccc(NC(C)=O)nc3=O)nn2)ON1C (relative stereo)
Activity [1]: inactive | Activity [2]: inactive | Activity [3]: inactive | CC50 [4]: > 100 µM | Activity [5]: inactive | CC50 [6]: > 250 µM | Activity [8]: inactive | CC50 [9]: ≥ 250 µM | Activity [10]: inactive | Activity [12]: inactive | Activity [13]: inactive | Activity [14]: inactive | Activity [15]: inactive | CC50 [16]: > 250 µM | Activity [19]: inactive | Activity [20]: inactive | Activity [21]: inactive | Activity [22]: inactive | Activity [23]: inactive | Activity [24]: inactive | Activity [25]: inactive | Activity [26]: inactive | Activity [27]: inactive | Activity [29]: inactive | Activity [30]: inactive

CCOP(=O)(OCC)[C@@H]1C[C@@H](n2cc(C(=O)OC)nn2)ON1C (relative stereo)
Activity [1]: inactive | Activity [2]: inactive | Activity [3]: inactive | CC50 [4]: > 100 µM | Activity [5]: inactive | CC50 [6]: > 250 µM | Activity [8]: inactive | CC50 [9]: 191 µM | Activity [10]: inactive | Activity [12]: inactive | Activity [13]: inactive | Activity [14]: inactive | Activity [15]: inactive | CC50 [16]: > 250 µM | Activity [19]: inactive | Activity [20]: inactive | Activity [21]: inactive | Activity [22]: inactive | Activity [23]: inactive | Activity [24]: inactive | Activity [25]: inactive | Activity [26]: inactive | Activity [27]: inactive | Activity [29]: inactive | Activity [30]: inactive

CCOP(=O)(OCC)[C@@H]1C[C@H](n2cc(Cn3ccc(NC(C)=O)nc3=O)nn2)ON1C (relative stereo)
Activity [1]: inactive | Activity [2]: inactive | Activity [3]: inactive | CC50 [4]: > 100 µM | Activity [5]: inactive | CC50 [6]: > 250 µM | Activity [8]: inactive | CC50 [9]: > 250 µM | Activity [10]: inactive | Activity [12]: inactive | Activity [13]: inactive | Activity [14]: inactive | Activity [15]: inactive | CC50 [16]: > 250 µM | Activity [19]: inactive | Activity [20]: inactive | Activity [21]: inactive | Activity [22]: inactive | Activity [23]: inactive | Activity [24]: inactive | Activity [25]: inactive | Activity [26]: inactive | Activity [27]: inactive | Activity [29]: inactive | Activity [30]: inactive

CCOP(=O)(OCC)[C@@H]1C[C@H](n2cc(Cn3cnc4c(N)ncnc43)nn2)ON1C (relative stereo)
Activity [1]: inactive | Activity [2]: inactive | Activity [3]: inactive | CC50 [4]: > 100 µM | Activity [5]: inactive | CC50 [6]: > 250 µM | Activity [8]: inactive | CC50 [9]: 147 µM | Activity [10]: inactive | Activity [12]: inactive | Activity [13]: inactive | Activity [14]: inactive | Activity [15]: inactive | CC50 [16]: ≥ 250 µM | Activity [19]: inactive | Activity [20]: inactive | Activity [21]: inactive | Activity [22]: inactive | Activity [23]: inactive | Activity [24]: inactive | Activity [25]: inactive | Activity [26]: inactive | Activity [27]: inactive | Activity [29]: inactive | Activity [30]: inactive

CCOP(=O)(OCC)[C@@H]1C[C@H](n2cc(C(=O)OC)nn2)ON1C (relative stereo)
Activity [1]: inactive | Activity [2]: inactive | Activity [3]: inactive | CC50 [4]: > 100 µM | Activity [5]: inactive | CC50 [6]: > 250 µM | Activity [8]: inactive | CC50 [9]: 166 µM | Activity [10]: inactive | Activity [12]: inactive | Activity [13]: inactive | Activity [14]: inactive | Activity [15]: inactive | CC50 [16]: > 250 µM | Activity [19]: inactive | Activity [20]: inactive | Activity [21]: inactive | Activity [22]: inactive | Activity [23]: inactive | Activity [24]: inactive | Activity [25]: inactive | Activity [26]: inactive | Activity [27]: inactive | Activity [29]: inactive | Activity [30]: inactive
